Measurements pooled from the literature.
Protocols differ between the studies behind these lines.
Organism: Staphylococcus aureus
Effect on: microbial growth

The MIC of `CC(=O)NC[C@H]1CN(c2ccc(N3CCOCC3)c(F)c2)C(=O)O1` is reported as 1 µg/mL (broth dilution; ATCC29213).
`N=c1sc(C(=O)c2ccc(Nc3cnccn3)cc2)nn1-c1ccccc1` has an MIC of 50 µg/mL (broth dilution; ATCC25923).
`CC1(C)S[C@@H]2[C@H](NC(=O)[C@H](N)c3ccccc3)C(=O)N2[C@H]1C(=O)O` gave an MIC of 0.13 µg/mL (broth dilution; ATCC25923; 12 h).
The MIC of `CC(=O)NC[C@H]1CN(c2ccc(N3CCOCC3)c(F)c2)C(=O)O1` is reported as 2 µg/mL (agar dilution; ATCC43300).
`CCCCCCC#Cc1cncc(-c2nnc(SCc3cc([N+](=O)[O-])cc([N+](=O)[O-])c3)n2CCCN)c1` has an MIC of 8 to 16 µg/mL (broth dilution; MRSA).
`CC(=O)OCC1=C(C(=O)O)N2C(=O)[C@@H](NC(=O)Cc3cccs3)[C@H]2SC1` has an MIC of 6.25 µg/mL (broth dilution; ATCC25923).
The MIC of `CC(=O)NC[C@H]1CN(c2ccc(N3CCOCC3)c(F)c2)C(=O)O1` is reported as 1 µg/mL (broth dilution; USA300).
`CN[C@H](CC(C)C)C(=O)N[C@H]1C(=O)N[C@@H](CC(N)=O)C(=O)N[C@H]2C(=O)N[C@H]3C(=O)N[C@H](C(=O)N[C@H](C(=O)O)c4cc(O)cc(O)c4-c4cc3ccc4O)[C@H](O)c3ccc(c(Cl)c3)Oc3cc2cc(c3O[C@@H]2O[C@H](CO)[C@@H](O)[C@H](O)[C@H]2O[C@H]2C[C@](C)(N)[C@H](O)[C@H](C)O2)Oc2ccc(cc2Cl)[C@H]1O` has an MIC of 0.5 µg/mL (agar dilution; ATCC25923).
With `CCCCCCC#Cc1cncc(-c2nnc(SCc3cc(C(F)(F)F)cc(C(F)(F)F)c3)n2CCCN)c1` the MIC was 4 µg/mL (broth dilution; ATCC29213).
`CCN1CCC(CCNCc2cc3cc(-c4ccccc4)ccc3nc2SCc2ccccc2)CC1` has an MIC of 4 µg/mL (broth dilution).
`CCCCCCCCN=c1ccn(CCCCCCCCCCn2ccc(=NCCCCCCCC)cc2)cc1` gave an MIC of 0.5 µM (MRSA USA300; drug-resistant strain).
For `Cc1ccc2[nH]nc(-c3nnc(Nc4ccc(C(F)(F)F)cc4)s3)c2c1`, the MIC was 14.4 µg/mL (ATCC29213).
`CCCCCCCCCCCC[N+](C)(C)Cc1ccccc1` has an MIC of 32 µM (ATCC33591 MRSA; drug-resistant strain).
`COc1ccc(C=NNC(=O)CSc2nc3c(C)cccc3c(=O)n2-c2ccccc2)cc1OS(C)(=O)=O` has an MIC of 12.5 µg/mL (broth dilution).
For `C=C[C@]1(C)C[C@@H](OC(=O)CS[C@@H]2C[C@H]3CC[C@@H](C2)N3C)[C@]2(C)[C@H](C)CC[C@]3(CCC(=O)[C@H]32)[C@@H](C)[C@@H]1O`, the MIC was 0.0312 µg/mL (agar dilution; ATCC25923).
For `CN1CCN(CCNCc2cc3cc(Br)ccc3nc2SCc2ccccc2)CC1`, the MIC was 16 µg/mL (broth dilution).
With `CN(C)[C@@H]1C(O)=C(C(N)=O)C(=O)[C@@]2(O)C(O)=C3C(=O)c4c(O)cccc4[C@@](C)(O)[C@H]3C[C@@H]12` the MIC was 3.1 µM (broth dilution; ATCC25923; 16 h).
`CCCCCCC#Cc1cncc(-c2nnc(SCc3cc([N+](=O)[O-])cc([N+](=O)[O-])c3)n2CCOC2OC(CN)C(O)C2O)c1` (stereo not drawn) gave an MIC of over 64 µg/mL (broth dilution; ATCC29213).
The MIC of `CC[C@H]1OC(=O)[C@H](C)[C@@H](O[C@H]2C[C@@](C)(OC)[C@@H](O)[C@H](C)O2)[C@H](C)[C@@H](O[C@@H]2O[C@H](C)C[C@H](N(C)C)[C@H]2O)[C@](C)(O)C[C@@H](C)/C(=N\OCOCCOC)[C@H](C)[C@@H](O)[C@]1(C)O` is reported as 4 µg/mL (agar dilution; ATCC29213).
`Cc1ccc2[nH]nc(-c3nnc(Nc4ccc(Br)cc4)s3)c2c1` gave an MIC of 154 µg/mL (ATCC29213).
With `c1ccc(CSc2nc3ccc(-c4ccccc4)cc3cc2CNCCC2CCN(C3CCCC3)CC2)cc1` the MIC was 8 µg/mL (broth dilution).
`CC1(C)S[C@@H]2[C@H](NC(=O)[C@H](N)c3ccccc3)C(=O)N2[C@H]1C(=O)O` gave an MIC of 0.5 µg/mL (agar dilution; ATCC25923).
The MIC of `[H]/N=C(\N/C(=N/[H])NCCCCCCNC(=N)NC(=N)Nc1ccc(Cl)cc1)Nc1ccc(Cl)cc1` is reported as 0.5 µM (MSSA).
With `Brc1ccc2nc(SCc3ccccc3)c(CNCCC3CCN(C4CCCC4)CC3)cc2c1` the MIC was 32 µg/mL (broth dilution).
The MIC of `CN[C@H](CC(C)C)C(=O)N[C@H]1C(=O)N[C@@H](CC(N)=O)C(=O)N[C@H]2C(=O)N[C@H]3C(=O)N[C@H](C(=O)N[C@H](C(=O)O)c4cc(O)cc(O)c4-c4cc3ccc4O)[C@H](O)c3ccc(c(Cl)c3)Oc3cc2cc(c3O[C@@H]2O[C@H](CO)[C@@H](O)[C@H](O)[C@H]2O[C@H]2C[C@](C)(N)[C@H](O)[C@H](C)O2)Oc2ccc(cc2Cl)[C@H]1O` is reported as 0.67 µM (broth dilution; MRSA).
`COc1c(N2C[C@@H]3CCCN[C@@H]3C2)c(F)cc2c(=O)c(C(=O)O)cn(C3CC3)c12` has an MIC of 0.5 µg/mL (agar dilution; ATCC43300).
With `CCN1CCC(CCNCc2cc3cc(OC)c(OC)c(OC)c3nc2SCc2ccccc2)CC1` the MIC was 128 µg/mL (broth dilution).
`CCCCCCC#Cc1cncc(-c2nnc(SCc3ccc([N+](=O)[O-])cc3)n2CCCN)c1` gave an MIC of 8 µg/mL (broth dilution; ATCC29213).
For `[H]/N=C(/N)N[C@H]1[C@H](O)[C@@H](O)[C@H](O[C@@H]2O[C@@H](C)[C@](O)(C=O)[C@H]2O[C@@H]2O[C@@H](CO)[C@H](O)[C@@H](O)[C@@H]2NC)[C@@H](N/C(N)=N\[H])[C@@H]1O`, the MIC was 15 µg/mL (broth dilution; ATCC6538).
`CC(=O)c1ccc2cc(S(=O)(=O)Nc3ccc(Br)cc3)ccc2c1` has an MIC of 20000 µg/mL (broth dilution; ATCC25923).
With `Cc1ccc2[nH]nc(-c3nnc(Nc4ccc([N+](=O)[O-])cc4)s3)c2c1` the MIC was 37.4 µg/mL (ATCC29213).
`CC1(C)S[C@@H]2[C@H](NC(=O)[C@H](N)c3ccc(O)cc3)C(=O)N2[C@H]1C(=O)O` gave an MIC of 64 µg/mL (broth dilution; USA300).
`O=C(O)c1cn(C2CC2)c2cc(N3CCNCC3)c(F)cc2c1=O` has an MIC of 0.5 µg/mL (broth dilution; ATCC33591 MRSA).
`COc1cccc(OC)c1C(=O)N[C@@H]1C(=O)N2[C@@H]1SC(C)(C)[C@@H]2C(=O)O` has an MIC of over 64 µg/mL (broth dilution; USA300).
With `C[C@H]1COc2c(N3CCN(C)CC3)c(F)cc3c(=O)c(C(=O)O)cn1c23` the MIC was 0.12 µg/mL (ATCC29213 MSSA; drug-resistant strain).
The MIC of `CC[C@H]1OC(=O)[C@H](C)[C@@H](O[C@H]2C[C@@](C)(OC)[C@@H](O)[C@H](C)O2)[C@H](C)[C@@H](O[C@@H]2O[C@H](C)C[C@H](N(C)C)[C@H]2O)[C@](C)(O)C[C@@H](C)C(=O)[C@H](C)[C@@H](O)[C@]1(C)O` is reported as over 64 µg/mL (broth dilution; ATCCBAA44 BAA44).
`N#CC(C#N)=C1SC(C(=O)c2ccc(Nc3cnccn3)cc2)=NN1c1ccccc1` gave an MIC of 50 µg/mL (broth dilution; ATCC25923).
`CCC[C@@H]1C[C@@H](C(=O)N[C@@H]([C@H]2O[C@H](SC)[C@H](O)[C@@H](O)[C@H]2O)[C@@H](C)O)N(C)C1` gave an MIC of over 64 µg/mL (broth dilution; ATCCBAA44 BAA44).
`Cc1ccc2[nH]nc(-c3nnc(Nc4ccc(Cl)c(Br)c4)s3)c2c1` has an MIC of 204 µg/mL (ATCC29213).
